Data: ChEMBL document CHEMBL5303300, “EUbOPEN Chemogenomics Library - Multiplex” (2023)
Values joined by “and” are separate entries in the source; they are usually repeats but may differ in a detail not shown here. Equal values may be shown once.

System: HEK-293T
Assay: Multiplex assay against HEK293T
Type: toxicity, cell-based
Settings: human, number of replicates 2
Outline: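 Phenotypes for tubulin, mitochondrial mass and membrane permeability are expressed as per cents of healthy-nucleus cells. Cells were stained live at seeding with Hoechst33342, BioTracker Green Microtubule Cytoskeleton Dye, MitoTracker Red and Annexin V Alexa Fluor 680, then imaged after compound addition on a CQ1 microscope at 37°C and 5% CO2. Machine-learning gating in CellPathfinder separated Hoechst high-intensity objects from normal cells, divided normal cells by nuclear state (healthy, pyknosed, fragmented) and divided pyknosed cells into mitotic or apoptotic.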

[1] = 12 h, 1 µM, compound concentration 1 uM
[2] = 12 h, 10 µM, compound concentration 10 uM
[3] = 24 h, 1 µM, compound concentration 1 uM
[4] = 24 h, 10 µM, compound concentration 10 uM
[5] = 48 h, 1 µM, compound concentration 1 uM
[6] = 48 h, 10 µM, compound concentration 10 uM

Cc1cn(CCN2CCN(c3ccccc3-c3cc(C#N)cc(C(=O)NCCCN4CCCC4)c3)CC2)c2ccccc12
Population Apoptotic (%) [1]: 34% and 44%
Population Fragmented Nuclei (%) [1]: 3%
Population Healthy Nuclei (%) [1]: 82% and 84%
Population Hoechst High Intensity Objects (%) [1]: 7% and 6%
Population Membrane Permeable-Phenotype (%) [1]: 3% and 4%
Population Mitochondria Different-Phenotype (%) [1]: 26% and 20%
Population Mitotic Cells (%) [1]: 65% and 55%
Population Normal (%) [1]: 92% and 93%
Population Pyknosed Nuclei (%) [1]: 13% and 12%
Population Tubulin-Different-Phenotype (%) [1]: 72% and 71%
Total Cell Count [1]: 634 and 574
Population Apoptotic (%) [2]: 70% and 65%
Population Fragmented Nuclei (%) [2]: 2%
Population Healthy Nuclei (%) [2]: 81% and 78%
Population Hoechst High Intensity Objects (%) [2]: 5%
Population Membrane Permeable-Phenotype (%) [2]: 2% and 1%
Population Mitochondria Different-Phenotype (%) [2]: 71% and 72%
Population Mitotic Cells (%) [2]: 30% and 34%
Population Normal (%) [2]: 94%
Population Pyknosed Nuclei (%) [2]: 16% and 18%
Population Tubulin-Different-Phenotype (%) [2]: 97% and 94%
Total Cell Count [2]: 511 and 463
Population Apoptotic (%) [3]: 46% and 42%
Population Fragmented Nuclei (%) [3]: 5% and 3%
Population Healthy Nuclei (%) [3]: 86% and 89%
Population Hoechst High Intensity Objects (%) [3]: 8%
Population Membrane Permeable-Phenotype (%) [3]: 3%
Population Mitochondria Different-Phenotype (%) [3]: 12%
Population Mitotic Cells (%) [3]: 53% and 57%
Population Normal (%) [3]: 91%
Population Pyknosed Nuclei (%) [3]: 7% and 6%
Population Tubulin-Different-Phenotype (%) [3]: 57% and 51%
Total Cell Count [3]: 1111 and 826
Population Apoptotic (%) [4]: 77% and 76%
Population Fragmented Nuclei (%) [4]: 1% and 3%
Population Healthy Nuclei (%) [4]: 85% and 79%
Population Hoechst High Intensity Objects (%) [4]: 9% and 4%
Population Membrane Permeable-Phenotype (%) [4]: 1% and 2%
Population Mitochondria Different-Phenotype (%) [4]: 88% and 81%
Population Mitotic Cells (%) [4]: 22% and 23%
Population Normal (%) [4]: 90% and 95%
Population Pyknosed Nuclei (%) [4]: 12% and 16%
Population Tubulin-Different-Phenotype (%) [4]: 97% and 95%
Total Cell Count [4]: 524 and 487
Population Apoptotic (%) [5]: 16% and 21%
Population Fragmented Nuclei (%) [5]: 14% and 8%
Population Healthy Nuclei (%) [5]: 82% and 87%
Population Hoechst High Intensity Objects (%) [5]: 10% and 8%
Population Membrane Permeable-Phenotype (%) [5]: 5% and 3%
Population Mitochondria Different-Phenotype (%) [5]: 1% and 4%
Population Mitotic Cells (%) [5]: 83% and 78%
Population Normal (%) [5]: 89% and 91%
Population Pyknosed Nuclei (%) [5]: 3% and 4%
Population Tubulin-Different-Phenotype (%) [5]: 27% and 31%
Total Cell Count [5]: 2524 and 1476
Population Apoptotic (%) [6]: 65% and 73%
Population Fragmented Nuclei (%) [6]: 6% and 8%
Population Healthy Nuclei (%) [6]: 82% and 77%
Population Hoechst High Intensity Objects (%) [6]: 7% and 11%
Population Membrane Permeable-Phenotype (%) [6]: 3% and 1%
Population Mitochondria Different-Phenotype (%) [6]: 57% and 66%
Population Mitotic Cells (%) [6]: 34% and 26%
Population Normal (%) [6]: 92% and 88%
Population Pyknosed Nuclei (%) [6]: 10% and 14%
Population Tubulin-Different-Phenotype (%) [6]: 90% and 93%
Total Cell Count [6]: 709 and 587

CNS(=O)(=O)c1ccc(N(C)C)c(Nc2ncnc3cc(OC)c(OC)cc23)c1
Population Apoptotic (%) [1]: 51% and 45%
Population Fragmented Nuclei (%) [1]: 3% and 2%
Population Healthy Nuclei (%) [1]: 81% and 83%
Population Hoechst High Intensity Objects (%) [1]: 5% and 8%
Population Membrane Permeable-Phenotype (%) [1]: 2%
Population Mitochondria Different-Phenotype (%) [1]: 17% and 12%
Population Mitotic Cells (%) [1]: 48% and 54%
Population Normal (%) [1]: 94% and 91%
Population Pyknosed Nuclei (%) [1]: 14%
Population Tubulin-Different-Phenotype (%) [1]: 37% and 34%
Total Cell Count [1]: 547 and 550
Population Apoptotic (%) [2]: 47% and 54%
Population Fragmented Nuclei (%) [2]: 2% and 3%
Population Healthy Nuclei (%) [2]: 87% and 88%
Population Hoechst High Intensity Objects (%) [2]: 7%
Population Membrane Permeable-Phenotype (%) [2]: 2% and 1%
Population Mitochondria Different-Phenotype (%) [2]: 26% and 24%
Population Mitotic Cells (%) [2]: 52% and 45%
Population Normal (%) [2]: 92%
Population Pyknosed Nuclei (%) [2]: 9% and 8%
Population Tubulin-Different-Phenotype (%) [2]: 59%
Total Cell Count [2]: 607
Population Apoptotic (%) [3]: 45% and 47%
Population Fragmented Nuclei (%) [3]: 5% and 7%
Population Healthy Nuclei (%) [3]: 86% and 84%
Population Hoechst High Intensity Objects (%) [3]: 7% and 6%
Population Membrane Permeable-Phenotype (%) [3]: 3% and 1%
Population Mitochondria Different-Phenotype (%) [3]: 4%
Population Mitotic Cells (%) [3]: 54% and 52%
Population Normal (%) [3]: 92% and 93%
Population Pyknosed Nuclei (%) [3]: 8%
Population Tubulin-Different-Phenotype (%) [3]: 13% and 17%
Total Cell Count [3]: 888 and 859
Population Apoptotic (%) [4]: 53% and 62%
Population Fragmented Nuclei (%) [4]: 3% and 5%
Population Healthy Nuclei (%) [4]: 89% and 87%
Population Hoechst High Intensity Objects (%) [4]: 8% and 11%
Population Membrane Permeable-Phenotype (%) [4]: 1%
Population Mitochondria Different-Phenotype (%) [4]: 16% and 20%
Population Mitotic Cells (%) [4]: 46% and 37%
Population Normal (%) [4]: 91% and 88%
Population Pyknosed Nuclei (%) [4]: 7%
Population Tubulin-Different-Phenotype (%) [4]: 51% and 49%
Total Cell Count [4]: 699 and 675
Population Apoptotic (%) [5]: 18% and 9%
Population Fragmented Nuclei (%) [5]: 13% and 11%
Population Healthy Nuclei (%) [5]: 83% and 85%
Population Hoechst High Intensity Objects (%) [5]: 7% and 8%
Population Membrane Permeable-Phenotype (%) [5]: 5% and 3%
Population Mitochondria Different-Phenotype (%) [5]: 0%
Population Mitotic Cells (%) [5]: 81% and 90%
Population Normal (%) [5]: 92% and 91%
Population Pyknosed Nuclei (%) [5]: 3%
Population Tubulin-Different-Phenotype (%) [5]: 5%
Total Cell Count [5]: 2132 and 1975
Population Apoptotic (%) [6]: 20% and 37%
Population Fragmented Nuclei (%) [6]: 11% and 8%
Population Healthy Nuclei (%) [6]: 86% and 87%
Population Hoechst High Intensity Objects (%) [6]: 12%
Population Membrane Permeable-Phenotype (%) [6]: 3% and 2%
Population Mitochondria Different-Phenotype (%) [6]: 2%
Population Mitotic Cells (%) [6]: 80% and 62%
Population Normal (%) [6]: 87%
Population Pyknosed Nuclei (%) [6]: 2% and 4%
Population Tubulin-Different-Phenotype (%) [6]: 39%
Total Cell Count [6]: 1182 and 985

c1ccc2c(-c3coc4cc(-c5ccc(N6CCNCC6)cc5)cnc34)ccnc2c1
Population Apoptotic (%) [1]: 49% and 54%
Population Healthy Nuclei (%) [1]: 84% and 87%
Population Mitotic Cells (%) [1]: 50% and 45%
Population Normal (%) [1]: 94%
Population Pyknosed Nuclei (%) [1]: 13% and 10%
Population Tubulin-Different-Phenotype (%) [1]: 46% and 49%
Total Cell Count [1]: 595 and 552
Population Apoptotic (%) [2]: 75% and 58%
Population Healthy Nuclei (%) [2]: 32% and 33%
Population Mitotic Cells (%) [2]: 24% and 41%
Population Normal (%) [2]: 82% and 84%
Population Pyknosed Nuclei (%) [2]: 59%
Population Tubulin-Different-Phenotype (%) [2]: 86% and 81%
Total Cell Count [2]: 394 and 507
Population Apoptotic (%) [3]: 36% and 45%
Population Healthy Nuclei (%) [3]: 88% and 87%
Population Mitotic Cells (%) [3]: 63% and 54%
Population Normal (%) [3]: 95% and 93%
Population Pyknosed Nuclei (%) [3]: 9%
Population Tubulin-Different-Phenotype (%) [3]: 34% and 40%
Total Cell Count [3]: 920 and 770
Population Apoptotic (%) [4]: 85% and 72%
Population Healthy Nuclei (%) [4]: 19% and 24%
Population Mitotic Cells (%) [4]: 14% and 27%
Population Normal (%) [4]: 82% and 80%
Population Pyknosed Nuclei (%) [4]: 71% and 67%
Population Tubulin-Different-Phenotype (%) [4]: 89% and 87%
Total Cell Count [4]: 387 and 484
Population Apoptotic (%) [5]: 13% and 18%
Population Healthy Nuclei (%) [5]: 90% and 89%
Population Mitotic Cells (%) [5]: 86% and 81%
Population Normal (%) [5]: 93% and 92%
Population Pyknosed Nuclei (%) [5]: 4% and 5%
Population Tubulin-Different-Phenotype (%) [5]: 18% and 22%
Total Cell Count [5]: 1932 and 1615
Population Apoptotic (%) [6]: 90% and 79%
Population Healthy Nuclei (%) [6]: 11% and 23%
Population Mitotic Cells (%) [6]: 9% and 20%
Population Normal (%) [6]: 81% and 79%
Population Pyknosed Nuclei (%) [6]: 74% and 64%
Population Tubulin-Different-Phenotype (%) [6]: 86% and 91%
Total Cell Count [6]: 372 and 450

O=C1NC(=NCc2cccs2)SC1=Cc1ccc2ncccc2c1
Population Apoptotic (%) [1]: 54% and 38%
Population Fragmented Nuclei (%) [1]: 6% and 4%
Population Healthy Nuclei (%) [1]: 78% and 85%
Population Hoechst High Intensity Objects (%) [1]: 8% and 7%
Population Membrane Permeable-Phenotype (%) [1]: 4% and 2%
Population Mitochondria Different-Phenotype (%) [1]: 15% and 9%
Population Mitotic Cells (%) [1]: 45% and 61%
Population Normal (%) [1]: 91% and 92%
Population Pyknosed Nuclei (%) [1]: 15% and 10%
Population Tubulin-Different-Phenotype (%) [1]: 46% and 45%
Total Cell Count [1]: 632 and 733
Population Apoptotic (%) [2]: 54% and 69%
Population Fragmented Nuclei (%) [2]: 1% and 2%
Population Healthy Nuclei (%) [2]: 90% and 92%
Population Hoechst High Intensity Objects (%) [2]: 3% and 6%
Population Membrane Permeable-Phenotype (%) [2]: 4%
Population Mitochondria Different-Phenotype (%) [2]: 21% and 19%
Population Mitotic Cells (%) [2]: 45% and 30%
Population Normal (%) [2]: 96% and 93%
Population Pyknosed Nuclei (%) [2]: 7% and 5%
Population Tubulin-Different-Phenotype (%) [2]: 78% and 72%
Total Cell Count [2]: 644 and 684
Population Apoptotic (%) [3]: 40% and 31%
Population Fragmented Nuclei (%) [3]: 6% and 4%
Population Healthy Nuclei (%) [3]: 84% and 89%
Population Hoechst High Intensity Objects (%) [3]: 8%
Population Membrane Permeable-Phenotype (%) [3]: 3% and 2%
Population Mitochondria Different-Phenotype (%) [3]: 3% and 5%
Population Mitotic Cells (%) [3]: 59% and 68%
Population Normal (%) [3]: 91%
Population Pyknosed Nuclei (%) [3]: 9% and 6%
Population Tubulin-Different-Phenotype (%) [3]: 19% and 30%
Total Cell Count [3]: 1066 and 1062
Population Apoptotic (%) [4]: 63% and 77%
Population Fragmented Nuclei (%) [4]: 2%
Population Healthy Nuclei (%) [4]: 91% and 93%
Population Hoechst High Intensity Objects (%) [4]: 6% and 5%
Population Membrane Permeable-Phenotype (%) [4]: 2% and 1%
Population Mitochondria Different-Phenotype (%) [4]: 9% and 12%
Population Mitotic Cells (%) [4]: 36% and 22%
Population Normal (%) [4]: 93% and 94%
Population Pyknosed Nuclei (%) [4]: 5% and 4%
Population Tubulin-Different-Phenotype (%) [4]: 57% and 55%
Total Cell Count [4]: 699 and 690
Population Apoptotic (%) [5]: 14% and 11%
Population Fragmented Nuclei (%) [5]: 16% and 10%
Population Healthy Nuclei (%) [5]: 80% and 86%
Population Hoechst High Intensity Objects (%) [5]: 9% and 10%
Population Membrane Permeable-Phenotype (%) [5]: 5%
Population Mitochondria Different-Phenotype (%) [5]: 0% and 1%
Population Mitotic Cells (%) [5]: 85% and 88%
Population Normal (%) [5]: 90% and 89%
Population Pyknosed Nuclei (%) [5]: 3%
Population Tubulin-Different-Phenotype (%) [5]: 9% and 14%
Total Cell Count [5]: 2821 and 2321
Population Apoptotic (%) [6]: 45% and 59%
Population Fragmented Nuclei (%) [6]: 8% and 7%
Population Healthy Nuclei (%) [6]: 87% and 89%
Population Hoechst High Intensity Objects (%) [6]: 8% and 7%
Population Membrane Permeable-Phenotype (%) [6]: 2% and 0%
Population Mitochondria Different-Phenotype (%) [6]: 3% and 5%
Population Mitotic Cells (%) [6]: 54% and 40%
Population Normal (%) [6]: 91% and 92%
Population Pyknosed Nuclei (%) [6]: 3%
Population Tubulin-Different-Phenotype (%) [6]: 21% and 26%
Total Cell Count [6]: 740 and 737
